Reference: ChEMBL document CHEMBL1156678, “A new class of analgesic agents toward prostacyclin receptor inhibition: synthesis, biological studies and QSAR analysis of 1-hydroxyl-2-substituted phenyl-4,4,5,5-tetramethylimidazolines” (Eur J Med Chem, 2008)

How the values were obtained:
Mus musculus [1] = test: Thrombotic toxicity in ICR mouse assessed as tail bleeding time at 1.3 mmol/kg, ip after 60 mins; assay type: organism-based; conditions: in vivo, 1 h
Procedure, shortened: (§1)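 Male ICR mice (25 ± 2 g) were kept one day on a 12/12 h light/dark cycle at 21 ± 2 °C. Each received a single i.p. dose of 1.30 mmol/kg in saline/DMSO/Tween-80 (0.2/0.01/0.02 ml), or the solvent only. The restrained mouse had 1 mm cut from the tail before dosing and at 5, 15, 30 and 60 min. Bleeding time (s) is reported as mean ± SD.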

[2] = Cardiovascular toxicity in rat aorta assessed as inhibition of noradrenaline-induced vasoconstriction at 5 mM relative to control; assay type: tissue-based; conditions: isolated rat aorta
Procedure, shortened: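 Rat aortic strips were contracted with noradrenaline, washed, stabilized for 30 min, and contracted again. At peak contraction, compound was added (final 5 × 10^-3 M) or vehicle alone. The relaxant response was recorded as percentage inhibition of the contraction.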

Mus musculus [3] = test: Analgesic activity in ICR mouse assessed as pain threshold variation at 0.13 mmol/kg, ip after 30 mins by tail flick test relative to control; assay type: functional
Procedure, shortened: (§2)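 Male ICR mice (25 ± 2 g), kept on a 12/12 h light/dark cycle at 21 ± 2 °C for one day before use. Each received a single i.p. injection in 0.2 ml saline + 0.01 ml DMSO + 0.02 ml Tween-80. Vehicle-only mice served as controls. Basal tail-flick threshold was measured four times (BPT). Thresholds were then read every 30 min for 150 min. PTV = (post-dose threshold − BPT)/BPT. n = 10, x ± SD.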

Mus musculus [4] = test: Analgesic activity in ICR mouse assessed as pain threshold variation at 0.13 mmol/kg, ip after 60 mins by tail flick test relative to control; assay type: functional; procedure, shortened: as §2
Mus musculus [5] = test: Analgesic activity in ICR mouse assessed as pain threshold variation at 0.13 mmol/kg, ip after 90 mins by tail flick test relative to control; assay type: functional; procedure, shortened: as §2
Mus musculus [6] = test: Analgesic activity in ICR mouse assessed as pain threshold variation at 0.13 mmol/kg, ip after 120 mins by tail flick test; assay type: functional; procedure, shortened: as §2
Mus musculus [7] = test: Analgesic activity in ICR mouse assessed as pain threshold variation at 0.13 mmol/kg, ip after 150 mins by tail flick test; assay type: functional; procedure, shortened: as §2
Mus musculus [8] = test: Thrombotic toxicity in ICR mouse assessed as tail bleeding time at 1.3 mmol/kg, ip after 5 mins; assay type: organism-based; conditions: in vivo; procedure, shortened: as §1
Mus musculus [9] = test: Thrombotic toxicity in ICR mouse assessed as tail bleeding time at 1.3 mmol/kg, ip after 15 mins; assay type: organism-based; conditions: in vivo, 0.25 h; procedure, shortened: as §1
Mus musculus [10] = test: Thrombotic toxicity in ICR mouse assessed as tail bleeding time at 1.3 mmol/kg, ip after 30 mins; assay type: organism-based; conditions: in vivo, 0.5 h; procedure, shortened: as §1

Compound	Activity (Mus musculus [1])	inhibition at 5000 µM [2]	Activity (Mus musculus [3])	Activity (Mus musculus [4])	Activity (Mus musculus [5])	Activity (Mus musculus [6])	Activity (Mus musculus [7])	Activity (Mus musculus [8])	Activity (Mus musculus [9])	Activity (Mus musculus [10])
CC1(C)N=C(c2ccccc2)N(O)C1(C)C	117 s	22.9%	43.67%	37.68%	37.07%	37.41%	35.48%	117 s	119 s	118 s
COc1ccc(C2=NC(C)(C)C(C)(C)N2O)cc1	118 s	19.7%	64.55%	76.13%	66.49%	65.23%	46.74%	119 s	118 s	118 s
CC1(C)N=C(c2cccc([N+](=O)[O-])c2)N(O)C1(C)C	117 s	31.8%	52.76%	62.07%	63.46%	60.26%	70.83%	117 s	118 s	119 s
CC1(C)N=C(c2ccccc2O)N(O)C1(C)C	118 s	22.9%	50.76%	49.93%	68.27%	73.13%	67.3%	118 s	117 s	119 s
CC1(C)N=C(c2ccc(Cl)cc2Cl)N(O)C1(C)C	119 s	15.9%	46.97%	46.31%	44.1%	46.12%	45.99%	117 s	117 s	119 s
CC1(C)N=C(c2ccc(Cl)c(Cl)c2)N(O)C1(C)C	117 s	22.8%	20.52%	21.43%	41.9%	40.17%	50.62%	118 s	118 s	118 s
CC1(C)N=C(c2ccc(O)cc2)N(O)C1(C)C	119 s	13.6%	57.6%	74.74%	79.8%	53.45%	27.62%	116 s	118 s	119 s
COc1ccc(C2=NC(C)(C)C(C)(C)N2O)cc1O	119 s	35.1%	44.33%	59.85%	60.71%	50.77%	41.62%	120 s	118 s	117 s
CC1(C)N=C(c2cccc(O)c2)N(O)C1(C)C	119 s	46.3%	50.69%	59.38%	59.94%	77.78%	72.88%	117 s	119 s	118 s
CN(C)c1ccc(C2=NC(C)(C)C(C)(C)N2O)cc1	119 s	6.63%	34.3%	39.44%	40.17%	37.34%	31.27%	117 s	117 s	117 s
